3 compounds from ChEMBL document CHEMBL3351265 can be followed below.

Active and inactive are the calls of the source. The rule behind the calls is not given here.

Experiment [1] relates to Toledo. Description: Antiproliferative activity against human Toledo cells at 5 uM after 72 hrs by flow cytometry in presence of 5 uM EPZ005687. On the technique in general: In flow cytometry, cells or beads pass a laser one at a time.
Experiment [2] concerns Pfeiffer. Description: Antiproliferative activity against human Pfeiffer cells after 7 days by CCK-8 assay. It is filed as functional, cell-based. In outline: (§1)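 DLBCL lines from ATCC grown in RPMI 1640 with 10% FBS and Pen/Strep; 1−2 × 10^4 cells per well seeded in serum-containing medium with compound, triplicate cultures; 7 days incubation; viability by CCK-8 absorbance at 450 nm (600 nm reference), expressed as percentage of absorbance relative to control cells.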
On the technique in general: Formazan colour is commonly taken as a measure of viable cells.

Experiment [3] deals with DB. Description: Reduction in EED protein expression in human DB cells after 72 hrs by Western blot analysis. It counts as functional, cell-based. In outline: (§2)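 DB (mutant EZH2) or Toledo (wild-type EZH2) DLBCL cells treated with compound for 72 h; lysed in RIPA buffer; 30 μg total protein resolved by SDS-PAGE, blotted to PVDF, probed for EZH2, EED, SUZ12 or H3K27me3 with HRP secondary and chemiluminescent detection; total histone H3 as loading control; 10 μM EPZ005687 as reference inhibitor.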

The target of experiment [4] is Polycomb protein EED (Homo sapiens) (UniProt O75530).
Chain of Polycomb protein EED (Homo sapiens) (O75530 2-441 limits assumed): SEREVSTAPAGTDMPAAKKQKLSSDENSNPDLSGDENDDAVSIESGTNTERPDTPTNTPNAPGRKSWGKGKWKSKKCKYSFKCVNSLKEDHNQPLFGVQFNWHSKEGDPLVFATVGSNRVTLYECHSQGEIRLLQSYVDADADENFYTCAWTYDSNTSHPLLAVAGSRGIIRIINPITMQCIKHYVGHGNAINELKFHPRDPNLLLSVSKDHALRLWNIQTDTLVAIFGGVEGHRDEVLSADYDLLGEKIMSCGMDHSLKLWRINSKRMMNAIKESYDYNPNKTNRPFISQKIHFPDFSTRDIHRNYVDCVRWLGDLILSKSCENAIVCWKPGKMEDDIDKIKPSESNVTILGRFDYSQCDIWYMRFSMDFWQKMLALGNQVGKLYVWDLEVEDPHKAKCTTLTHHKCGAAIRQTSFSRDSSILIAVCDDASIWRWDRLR
In experiment [5] the test system is SU-DHL-6. Nature of the experiment: Antiproliferative activity against human SU-DHL6 cells at 5 uM after 7 days by CCK-8 assay in presence of 5 uM EPZ005687. It is filed as functional, cell-based.
In experiment [6] the test system is SUD4. Description: Antiproliferative activity against human SU-DHL4 cells after 7 days by CCK8 assay.
For experiment [7], the system named is DB. Nature of the experiment: Reduction in SUZ12 protein expression in human DB cells after 72 hrs by Western blot analysis. It is filed as functional, cell-based. Put shortly:
as §2
Background: Immunoblotting shows a protein as a band on a membrane.

The test system of experiment [8] is DB. Nature of the experiment: Antiproliferative activity against shRNA-treated human DB cells at 2.5 to 15 uM after 3 days by Alamar blue assay. It counts as functional, cell-based. In outline: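 DB cells transduced with lentiviral pSICOR shRNA (mock, shEED or shEZH2); 5000 cells per well in serum-containing medium with compound, triplicate cultures; 3 days incubation; alamar blue added, plates incubated at 37 °C and read at 560 nm.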

Experiment [9] relates to SU-DHL-6. Description: Antiproliferative activity against human SU-DHL6 cells after 7 days by CCK-8 assay. It is filed as functional, cell-based. Put shortly:
as §1

Experiment [10] deals with Toledo. Description: Antiproliferative activity against human Toledo cells after 7 days by CCK-8 assay. It is filed as functional, cell-based. In outline:
as §1

Experiment [11] can be described thus: Reduction in EED protein expression in human Toledo cells after 72 hrs by Western blot analysis. It is filed as functional, cell-based. In outline:
as §2

Experiment [12] deals with SUD4. Description: Antiproliferative activity against human SU-DHL4 cells after 7 days by CCK-8 assay. It is filed as functional, cell-based. In outline: as §1
Experiment [13] has as its system Polycomb protein EED (Homo sapiens), O75530 [L315D]. As to conditions: 200 uM.
Experiment [14] concerns Polycomb protein EED (Homo sapiens), O75530 [L123E]. The note with it: 200 uM.
Chain of Polycomb protein EED (Homo sapiens), O75530 [L123E] (O75530 whole entry L123E): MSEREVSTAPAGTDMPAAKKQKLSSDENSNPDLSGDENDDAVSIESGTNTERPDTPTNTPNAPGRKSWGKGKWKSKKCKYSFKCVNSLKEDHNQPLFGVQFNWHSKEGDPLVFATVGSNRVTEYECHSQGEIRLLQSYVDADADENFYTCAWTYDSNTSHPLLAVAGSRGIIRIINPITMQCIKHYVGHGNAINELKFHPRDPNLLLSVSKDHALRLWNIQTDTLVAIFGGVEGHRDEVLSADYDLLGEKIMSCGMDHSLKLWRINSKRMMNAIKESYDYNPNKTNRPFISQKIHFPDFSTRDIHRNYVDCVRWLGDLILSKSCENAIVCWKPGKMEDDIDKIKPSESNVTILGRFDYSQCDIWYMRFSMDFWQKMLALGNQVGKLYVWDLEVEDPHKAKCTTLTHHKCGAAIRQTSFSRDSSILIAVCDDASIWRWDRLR
For experiment [15], the system named is Polycomb protein EED (Homo sapiens), O75530 [V112E]. As to conditions: 200 uM.
Chain of Polycomb protein EED (Homo sapiens), O75530 [V112E] (O75530 whole entry V112E): as the sequence (O75530 whole entry L123E) above, with V112E, E123L counted along it
For experiment [16], the system named is DB. Nature of the experiment: Antiproliferative activity against human DB cells at 5 uM after 72 hrs by flow cytometry in presence of 5 uM EPZ005687.
Experiment [17] relates to Polycomb protein EED (Homo sapiens), O75530 [L246E]. The note with it: 200 uM.
Chain of Polycomb protein EED (Homo sapiens), O75530 [L246E] (O75530 whole entry L246E): as the sequence (O75530 whole entry L123E) above, with E123L, L246E counted along it
In experiment [18] the test system is Polycomb protein EED (Homo sapiens), O75530 [F356Y]. The note with it: 200 uM.
Chain of Polycomb protein EED (Homo sapiens), O75530 [F356Y] (O75530 whole entry F356Y): as the sequence (O75530 whole entry L123E) above, with E123L, F356Y counted along it
Experiment [19] has as its system Pfeiffer. Description: Antiproliferative activity against human Pfeiffer cells after 7 days by CCK8 assay.
Experiment [20] concerns DB. Nature of the experiment: Antiproliferative activity against human DB cells after 7 days by CCK-8 assay. It is filed as functional, cell-based. In outline: as §1
Experiment [21] in a line: Reduction in EZH2 protein expression in human Toledo cells after 72 hrs by Western blot analysis. It is filed as functional, cell-based. Put shortly: as §2
In experiment [22] the test system is SU-DHL-6. Description: Antiproliferative activity against human SU-DHL6 cells after 7 days by CCK8 assay.
Experiment [23] is described as follows: Reduction in SUZ12 protein expression in human Toledo cells after 72 hrs by Western blot analysis. It is filed as functional, cell-based. In outline:
as §2

The target in experiment [24] is Polycomb protein EED (Homo sapiens) (UniProt O75530). This is another data set of the same source.
Experiment [25] concerns DB. Nature of the experiment: Reduction in EZH2 protein expression in human DB cells after 72 hrs by Western blot analysis. It counts as functional, cell-based. In outline:
as §2

Experiment [26] deals with Pfeiffer. Nature of the experiment: Antiproliferative activity against human Pfeiffer cells at 5 uM after 7 days by CCK-8 assay in presence of 5 uM EPZ005687. It counts as functional, cell-based.
The target of experiment [27] is Polycomb protein EED (Homo sapiens) (UniProt O75530). The source holds these as a separate data set.
Experiment [28] has the same target. This is another data set of the same source.
In experiment [29] the test system is Polycomb protein EED (Homo sapiens), O75530 [L353A]. As to conditions: 200 uM.
Chain of Polycomb protein EED (Homo sapiens), O75530 [L353A] (O75530 whole entry L353A): as the sequence (O75530 whole entry L123E) above, with E123L, L353A counted along it
Experiment [30] addresses Polycomb protein EED (Homo sapiens) (UniProt O75530). This is another data set of the same source.
For experiment [31], the system named is Toledo. Description: Antiproliferative activity against human Toledo cells by flow cytometry.
Experiment [32] relates to DB. Description: Antiproliferative activity against human DB cells after 72 h by flow cytometry in presence of EPZ005687.
In experiment [33] the test system is SUD4. Description: Antiproliferative activity against human SU-DHL4 cells at 5 uM after 7 days by CCK-8 assay in presence of 5 uM EPZ005687. It is filed as functional, cell-based.
The nature of experiment [34]: Reduction in EZH2 protein expression in human Toledo cells at 2 to 8 uM after 72 hrs by Western blot analysis. It is filed as functional, cell-based. In outline:
as §2

The test system of experiment [35] is DB. Nature of the experiment: Reduction in SUZ12 protein expression in human DB cells at 7.5 to 30 uM after 72 hrs by Western blot analysis. It is filed as functional, cell-based. Put shortly:
as §2

In experiment [36] the test system is DB. Nature of the experiment: Reduction in EZH2 protein expression in human DB cells at 7.5 to 30 uM after 72 hrs by Western blot analysis. It is filed as functional, cell-based. Put shortly:
as §2

The nature of experiment [37]: Reduction in SUZ12 protein expression in human Toledo cells at 2 to 8 uM after 72 hrs by Western blot analysis. It counts as functional, cell-based. In outline: as §2
Experiment [38] is described as follows: Reduction in EED protein expression in human Toledo cells at 2 to 8 uM after 72 hrs by Western blot analysis. It counts as functional, cell-based. In outline: as §2
Experiment [39] deals with DB. Nature of the experiment: Reduction in EED protein expression in human DB cells at 7.5 to 30 uM after 72 hrs by Western blot analysis. It is filed as functional, cell-based. In outline: as §2
Experiment [40] in a line: Reduction in SUZ12 protein expression in human Toledo cells at 10 uM after 72 hrs by Western blot analysis. It is filed as functional, cell-based. Put shortly:
as §2

Experiment [41] in a line: Reduction in EED protein expression in human Toledo cells at 10 uM after 72 hrs by Western blot analysis. It counts as functional, cell-based. In outline:
as §2

The subject of experiment [42] is DB. Description: Reduction in EZH2 protein expression in human DB cells at 10 uM after 72 hrs by Western blot analysis. It is filed as functional, cell-based. Put shortly:
as §2

In experiment [43] the test system is DB. Description: Reduction in SUZ12 protein expression in human DB cells at 10 uM after 72 hrs by Western blot analysis. It is filed as functional, cell-based. In outline: as §2
The nature of experiment [44]: Reduction in EZH2 protein expression in human Toledo cells at 10 uM after 72 hrs by Western blot analysis. It is filed as functional, cell-based. Put shortly: as §2
For experiment [45], the system named is DB. Description: Reduction in EED protein expression in human DB cells at 10 uM after 72 hrs by Western blot analysis. It counts as functional, cell-based. Put shortly: as §2

Chain of Polycomb protein EED (Homo sapiens), O75530 [L315D] (O75530 whole entry L315D): as the sequence (O75530 whole entry L123E) above, with E123L, L315D counted along it

As usually defined, the ΔTm is the change in melting temperature against a reference sample. Turning to `COc1ccc(CCN2CCC(Nc3nc4ccccc4n3Cc3ccc(F)cc3)CC2)cc1`, the result in experiment [1], in experiment [2], in experiment [3], in experiment [5], in experiment [6] and in experiment [7] was Active. For the same compound, the result in experiment [9], in [10], in experiment [11], in experiment [12], in experiment [16] and in [19] was Active. Besides, the result in experiment [20], in experiment [21], in experiment [22], in [23], in experiment [25] and in [26] was Active. Also, the outcome in [31], in [32] and in experiment [33] was Active. The ΔTm worked out at 4.08 °C in experiment [4]; 2 °C in experiment [24]; 1.64 °C in [27]; 4.29 °C in experiment [28]; 3.44 °C in [30]. Further, in [8], the result was inactive. Also, the Tm in experiment [13] was 38.1 °C; in experiment [14], 38.2 °C; in experiment [15], 38.2 °C; in experiment [17], 38.1 °C; in [18], 38.2 °C; in [29] it was 38.2 °C.

With `COc1cccc2c1C(=O)c1c(O)c3c(c(O)c1C2=O)C[C@@](O)(C(=O)CO)C[C@@H]3O[C@H]1C[C@H](N)[C@H](O)[C@H](C)O1`, the result in experiment [34], in experiment [35], in experiment [36], in experiment [37], in [38] and in [39] was inactive.

`Cc1cc(C)c(CNC(=O)c2cc(-c3ccc(CN4CCOCC4)cc3)cc3c2cnn3C2CCCC2)c(=O)[nH]1`: the outcome in [40], in experiment [41], in experiment [42], in experiment [43], in [44] and in experiment [45] was inactive.
